We go through one compound from ChEMBL document CHEMBL4673340 (J Med Chem, 2020).

Molecules are shown by their SMILES. Where only a bound is given, the exact number is not on record here.

One data set relates to MDA-MB-436. The data set can be described thus: Antitumor activity against human MDA-MB-436 cells xenografted in BALB/c nude mouse assessed as inhibition of tumor growth at 1.6 to […], po BID for 28 days followed by treatment was interruption and monitored for additional 2 months. In kind it is functional, organism-based. The settings on record: dose lower […], dose upper […], time 28.0 day.

Data set [1] in a line: Clearance in mouse liver microsomes. In kind it is ADME, Microsome. The conditions noted are these: read-out: CLH.
For data set [2], the target named is Solute carrier organic anion transporter family member 1B3 (Homo sapiens, UniProt Q9NPD5). The data set can be described thus: Inhibition of OATP1B3 (unknown origin).
Chain of Solute carrier organic anion transporter family member 1B3 (Q9NPD5 whole entry): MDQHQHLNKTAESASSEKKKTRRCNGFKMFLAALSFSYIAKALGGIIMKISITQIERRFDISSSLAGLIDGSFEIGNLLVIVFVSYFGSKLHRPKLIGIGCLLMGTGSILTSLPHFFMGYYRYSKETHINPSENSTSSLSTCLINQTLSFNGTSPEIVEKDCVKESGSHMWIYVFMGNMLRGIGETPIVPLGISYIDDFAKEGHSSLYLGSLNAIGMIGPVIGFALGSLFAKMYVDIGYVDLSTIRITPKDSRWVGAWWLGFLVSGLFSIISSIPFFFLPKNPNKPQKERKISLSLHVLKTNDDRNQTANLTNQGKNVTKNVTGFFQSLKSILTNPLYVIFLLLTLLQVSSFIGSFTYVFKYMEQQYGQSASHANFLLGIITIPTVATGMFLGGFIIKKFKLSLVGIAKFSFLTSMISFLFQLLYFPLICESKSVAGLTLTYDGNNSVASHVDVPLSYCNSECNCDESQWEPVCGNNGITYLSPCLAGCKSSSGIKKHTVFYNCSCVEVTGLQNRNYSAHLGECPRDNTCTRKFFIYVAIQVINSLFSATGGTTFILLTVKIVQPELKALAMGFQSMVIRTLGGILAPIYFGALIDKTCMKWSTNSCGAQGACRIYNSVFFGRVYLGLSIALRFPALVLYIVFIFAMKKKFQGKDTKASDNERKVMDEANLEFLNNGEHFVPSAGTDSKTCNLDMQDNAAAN
Data set [3] in a line: Volume of distribution at steady state in Beagle dog at 1 mg/kg, iv by LC-MS/MS analysis. In kind it is ADME, organism-based, Canis lupus familiaris. The settings on record: in vivo, read-out: Vdss. The essentials:
(§1)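 Beagle dogs, three per group. iv 1 mg/kg in 25% DMA in water; oral 2 mg/kg. Values are means of three dogs.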

The nature of data set [4]: Tmax in Beagle dog at 2 mg/kg, po by LC-MS/MS analysis. The data set is classed as ADME, organism-based, Canis lupus familiaris. The conditions noted are these: in vivo. An outline of the steps: as §1
A further data set addresses Cytochrome P450 2C8 (Homo sapiens, UniProt P10632). The data set can be described thus: Inhibition of CYP2C8 (unknown origin). The data set is classed as ADME.
Data set [5] can be described thus: Half life in ICR mouse at 10 mg/kg, po by LC-MS/MS analysis. In kind it is ADME, organism-based. The settings on record: in vivo. An outline of the steps: (§2)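 Male/female unspecified ICR mice, n=3 per route. Intravenous 1 mg/kg in 5% DMA in water; oral 10 mg/kg in 0.5% MC. Plasma is processed by protein precipitation and analysed by LC–MS/MS using an acetonitrile/0.1% formic acid gradient. Values are means of the three animals.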

In data set [6] the target is Organic anion transporter 3 (Homo sapiens, UniProt Q8TCC7). The data set can be described thus: Inhibition of OAT3 (unknown origin).
Chain of Organic anion transporter 3 (Q8TCC7 whole entry): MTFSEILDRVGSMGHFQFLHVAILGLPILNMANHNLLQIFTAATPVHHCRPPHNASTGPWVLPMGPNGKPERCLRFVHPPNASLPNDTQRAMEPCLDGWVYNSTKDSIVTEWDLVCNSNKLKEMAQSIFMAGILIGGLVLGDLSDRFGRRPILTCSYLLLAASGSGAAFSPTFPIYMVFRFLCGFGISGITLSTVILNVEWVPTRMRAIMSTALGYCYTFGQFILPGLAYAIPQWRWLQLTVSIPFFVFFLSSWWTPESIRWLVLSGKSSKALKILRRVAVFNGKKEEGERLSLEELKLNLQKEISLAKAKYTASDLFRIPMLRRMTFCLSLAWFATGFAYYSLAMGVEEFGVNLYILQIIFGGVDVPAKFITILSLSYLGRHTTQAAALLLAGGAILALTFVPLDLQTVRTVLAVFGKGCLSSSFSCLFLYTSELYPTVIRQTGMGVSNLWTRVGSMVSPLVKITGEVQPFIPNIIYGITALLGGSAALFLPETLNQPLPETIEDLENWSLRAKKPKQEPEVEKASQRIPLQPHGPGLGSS
Data set [7] deals with Poly [ADP-ribose] polymerase 2 (Homo sapiens, UniProt Q9UGN5). The data set can be described thus: Inhibition of PARP-2 (unknown origin) pre-incubated for 30 mins before addition of activated DNA and NAD by chemiluminescent assay.
Chain of Poly [ADP-ribose] polymerase 2 (Q9UGN5 whole entry): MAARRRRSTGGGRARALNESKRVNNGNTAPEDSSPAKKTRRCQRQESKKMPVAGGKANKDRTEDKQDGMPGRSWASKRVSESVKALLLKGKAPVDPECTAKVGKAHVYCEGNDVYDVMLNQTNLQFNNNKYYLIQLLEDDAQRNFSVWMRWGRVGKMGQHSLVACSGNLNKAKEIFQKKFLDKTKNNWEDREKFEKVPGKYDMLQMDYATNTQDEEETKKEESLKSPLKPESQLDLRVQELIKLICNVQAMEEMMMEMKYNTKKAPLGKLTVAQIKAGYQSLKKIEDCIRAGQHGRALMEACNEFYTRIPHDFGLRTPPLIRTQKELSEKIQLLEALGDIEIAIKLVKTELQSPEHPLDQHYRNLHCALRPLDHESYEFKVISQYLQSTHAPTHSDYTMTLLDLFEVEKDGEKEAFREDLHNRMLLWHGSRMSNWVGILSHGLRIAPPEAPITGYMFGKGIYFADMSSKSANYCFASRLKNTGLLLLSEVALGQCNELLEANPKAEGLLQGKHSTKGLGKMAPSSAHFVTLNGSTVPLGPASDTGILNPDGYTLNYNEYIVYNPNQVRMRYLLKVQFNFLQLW
The nature of data set [8]: Unbound fraction in rat plasma. The data set is classed as ADME, cell-free.
Data set [9] can be described thus: Half life in Sprague-Dawley rat at 5 mg/kg, po by LC-MS/MS analysis. The settings on record: in vivo.
The subject of another data set is SK-BR-3. The data set can be described thus: Antiproliferation activity against human SK-BR-3 cells incubated for 7 days by CellTiter-Glo luminescent cell viability assay. The data set is classed as functional, cell-based. The conditions noted are these: SK-BR-3, 168 h. An outline of the steps: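 Seeding density is set per line for log growth over 7 days. Cells attach 16 h, then are treated in duplicate with a 10-point dilution series for 7 days. CellTiter-Glo luminescence (ATP) is read, and viability is expressed relative to mock-treated control. EC50 is the mean of three independent experiments run in triplicate.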

The next data set deals with Cytochrome P450 2C19 (Homo sapiens, UniProt P33261). The data set can be described thus: Inhibition of CYP2C19 (unknown origin). The data set is classed as ADME.
Chain of Cytochrome P450 2C19 (P33261 whole entry): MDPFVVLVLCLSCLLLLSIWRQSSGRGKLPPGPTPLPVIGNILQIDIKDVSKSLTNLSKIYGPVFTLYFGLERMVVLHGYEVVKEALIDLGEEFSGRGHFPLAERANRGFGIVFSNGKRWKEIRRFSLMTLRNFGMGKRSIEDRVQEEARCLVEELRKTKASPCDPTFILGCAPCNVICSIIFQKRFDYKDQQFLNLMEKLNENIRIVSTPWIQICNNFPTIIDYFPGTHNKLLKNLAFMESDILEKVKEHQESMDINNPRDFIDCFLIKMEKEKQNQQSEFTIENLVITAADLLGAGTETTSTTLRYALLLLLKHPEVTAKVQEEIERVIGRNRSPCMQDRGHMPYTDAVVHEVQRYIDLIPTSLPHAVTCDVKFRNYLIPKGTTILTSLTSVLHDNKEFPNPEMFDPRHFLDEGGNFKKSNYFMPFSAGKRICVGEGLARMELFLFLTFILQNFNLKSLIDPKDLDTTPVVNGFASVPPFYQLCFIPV
Data set [10] in a line: Drug level in C57BL/6 mouse plasma at 10 mg/kg, po after 2 hrs. The data set is classed as ADME, organism-based. The essentials:
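C57BL/6 mice (n=3) dosed orally at 10 mg/kg in 0.5% MC. Plasma and brain are sampled at 1, 2 and 4 h. Brain is homogenized in 3 volumes of saline, then acetonitrile protein precipitation; plasma is likewise precipitated. Both are analysed by LC–MS/MS and reported as means.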

A short description of data set [11]: Half life in ICR mouse at 1 mg/kg, iv by LC-MS/MS analysis. The conditions noted are these: in vivo. In kind it is ADME, organism-based. The essentials: as §2

Chain of Cytochrome P450 2C8 (P10632 whole entry): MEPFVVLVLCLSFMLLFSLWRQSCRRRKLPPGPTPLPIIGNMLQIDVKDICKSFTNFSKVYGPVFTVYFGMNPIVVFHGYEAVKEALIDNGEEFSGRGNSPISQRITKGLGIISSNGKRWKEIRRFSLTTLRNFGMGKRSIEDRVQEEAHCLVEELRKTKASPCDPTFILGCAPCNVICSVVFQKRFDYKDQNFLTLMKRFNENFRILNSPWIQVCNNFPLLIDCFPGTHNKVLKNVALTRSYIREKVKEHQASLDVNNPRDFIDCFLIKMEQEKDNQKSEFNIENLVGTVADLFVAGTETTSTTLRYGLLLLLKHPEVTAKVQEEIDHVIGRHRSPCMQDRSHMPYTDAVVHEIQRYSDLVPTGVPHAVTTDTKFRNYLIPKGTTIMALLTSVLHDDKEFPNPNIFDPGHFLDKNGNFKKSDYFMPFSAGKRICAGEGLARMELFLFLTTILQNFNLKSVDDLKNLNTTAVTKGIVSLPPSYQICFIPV

With `C[C@]12CCCN1CC1=NNC(=O)c3cc(F)cc4[nH]c2c1c34` [PAMIPARIB], the TGI result in the data set with MDA-MB-436 is “Dose-dependent effect”. Also, the CLint scaled in data set [1] amounted to 12.9 mL/min/kg. For the same compound, the IC50 in data set [2] was 19.4 µM; at Cytochrome P450 2C8, more than 10 µM; in data set [6] it was 23.9 µM; in data set [7], 0.0009 µM; at Cytochrome P450 2C19, more than 10 µM. Moreover, the Vd in data set [3] worked out at 2.09 L/kg. For the same compound, the Tmax in data set [4] was 0.417 h. Besides, the figures for the half-life in data set [5], in [9] and in data set [11] were 3.16 h, 5.5 h and 3.95 h, respectively. In data set [8], this compound yielded a fraction unbound of 0.151. This compound also gave an EC50 with SK-BR-3 of more than 10 µM. In data set [10], this compound showed a concentration at 2 h of 1330 ng/mL.
